Assay results as given in ChEMBL document CHEMBL1156227, “New aromatic monoesters of alpha-aminoaralkylphosphonic acids as inhibitors of aminopeptidase N/CD13” (Bioorg Med Chem, 2010).
pIC50, pKi: −log10 of the molar value.

Columns and labels:
Aminopeptidase N [1] = target: T1, Aminopeptidase N (Sus scrofa, UniProt P15145); assay: Inhibition of pig kidney aminopeptidase N using Leu-AMC as substrate
T1 sequence (P15145 whole entry): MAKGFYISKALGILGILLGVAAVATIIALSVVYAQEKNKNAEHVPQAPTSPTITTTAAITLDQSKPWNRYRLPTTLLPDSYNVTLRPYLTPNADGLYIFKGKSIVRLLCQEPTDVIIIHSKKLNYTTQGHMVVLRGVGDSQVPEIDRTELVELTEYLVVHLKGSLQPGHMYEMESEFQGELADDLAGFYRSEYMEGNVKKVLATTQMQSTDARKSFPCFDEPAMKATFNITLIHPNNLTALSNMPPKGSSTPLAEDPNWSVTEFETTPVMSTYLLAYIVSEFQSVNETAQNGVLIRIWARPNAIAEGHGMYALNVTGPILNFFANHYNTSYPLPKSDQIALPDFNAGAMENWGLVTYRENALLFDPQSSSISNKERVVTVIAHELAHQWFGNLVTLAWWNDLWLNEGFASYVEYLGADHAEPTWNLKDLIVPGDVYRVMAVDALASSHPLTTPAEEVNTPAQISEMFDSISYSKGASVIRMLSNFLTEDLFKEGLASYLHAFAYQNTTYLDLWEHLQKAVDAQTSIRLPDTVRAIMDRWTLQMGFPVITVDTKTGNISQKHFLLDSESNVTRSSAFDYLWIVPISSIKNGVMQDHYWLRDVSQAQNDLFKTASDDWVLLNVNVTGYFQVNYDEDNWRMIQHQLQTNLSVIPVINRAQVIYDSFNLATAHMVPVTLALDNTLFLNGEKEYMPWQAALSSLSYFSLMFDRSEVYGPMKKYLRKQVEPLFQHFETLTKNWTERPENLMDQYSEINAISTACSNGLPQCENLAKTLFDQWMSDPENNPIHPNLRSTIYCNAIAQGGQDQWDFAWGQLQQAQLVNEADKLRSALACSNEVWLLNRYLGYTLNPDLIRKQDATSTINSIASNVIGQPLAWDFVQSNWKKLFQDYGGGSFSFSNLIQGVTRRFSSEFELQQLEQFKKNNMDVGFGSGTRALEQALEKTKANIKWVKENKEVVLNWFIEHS

Cytosol aminopeptidase = Cytosol aminopeptidase (Homo sapiens, UniProt P28838); assay: Inhibition of leucine aminopeptidase
Aminopeptidase N [2] = target: Aminopeptidase N (Homo sapiens, UniProt P15144); assay: Inhibition of aminopeptidase N
HT-1080 [3] = assay: Cytotoxicity against human HT1080 cells assessed as cell growth inhibition after 72 hrs by XTT assay in the presence of TNFalpha relative to control; assay type: functional; set-up: scale not given: the % may be the effect or the level left
Procedure, shortened: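 HT-1080 cells grown adherent in DMEM with 2 mM L-glutamine, 10% heat-inactivated FBS and penicillin–streptomycin at 37 °C, 5% CO2. Inhibitor (0–300 μM, from 0.1 M NaOH stock, diluted in medium) co-applied with TNF-α (0–30 μg/ml) for 72 h. Controls received matching 0.1 M NaOH. XTT added for 4 h, A490 read, normalised to untreated cells.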

PANC-1 [4] = assay: Cytotoxicity against human PANC1 cells assessed as cell growth inhibition at 300 uM after 72 hrs by XTT assay relative to control; assay type: functional; set-up: scale not given: the % may be the effect or the level left
Procedure, shortened: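 PANC-1 cells cultured adherent in DMEM with 2 mM L-glutamine, 10% non-heat-inactivated FBS and penicillin–streptomycin at 37 °C, 5% CO2. Inhibitor (0–300 μM, 0.1 M NaOH stock diluted in medium) applied 72 h, with controls given matching 0.1 M NaOH. XTT incubation 4 h, A490 read, values normalised to untreated culture as percentage growth.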

HT-1080 [5] = assay: Cytotoxicity against human HT1080 cells assessed as cell growth inhibition at 300 uM after 72 hrs by XTT assay relative to control; assay type: functional; set-up: scale not given: the % may be the effect or the level left
Procedure, shortened: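 HT-1080 cells kept adherent in DMEM plus 2 mM L-glutamine, 10% heat-inactivated FBS and penicillin–streptomycin at 37 °C, 5% CO2. Exposed 72 h to inhibitor (0–300 μM; 0.1 M NaOH stock diluted in medium), with vehicle controls given matching 0.1 M NaOH. XTT staining for 4 h, absorbance at 490 nm, expressed as percentage growth relative to untreated culture.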

HT-1080 [6] = assay: Cytotoxicity against human HT1080 cells assessed as cell growth inhibition after 72 hrs by XTT assay; assay type: functional; set-up: scale not given: the % may be the effect or the level left
Procedure, shortened: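 HT-1080 cells cultured adherent in DMEM with 2 mM L-glutamine, 10% heat-inactivated FBS and 1% penicillin–streptomycin at 37 °C, 5% CO2. Exposed 72 h to inhibitor (0–300 μM from 0.1 M NaOH stocks diluted in medium; NaOH vehicle controls), with or without TNF-α (0–30 μg/ml). XTT for 4 h, absorbance at 490 nm, growth expressed relative to untreated cells; mean ± one SD.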

PANC-1 [7] = assay: Cytotoxicity against human PANC1 cells assessed as cell growth inhibition after 72 hrs by XTT assay; assay type: functional; set-up: scale not given: the % may be the effect or the level left
Procedure, shortened: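 PANC-1 cells grown adherent in DMEM with 2 mM L-glutamine, 10% uninactivated FBS and 1% penicillin–streptomycin at 37 °C, 5% CO2. Treated 72 h with inhibitor (0–300 μM; stocks in 0.1 M NaOH, diluted in medium; vehicle controls), alone or with TNF-α (0–30 μg/ml). XTT added for 4 h; absorbance read at 490 nm and normalised to untreated cultures; mean ± one SD.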

Cytosol aminopeptidase, sequence (P28838 whole entry): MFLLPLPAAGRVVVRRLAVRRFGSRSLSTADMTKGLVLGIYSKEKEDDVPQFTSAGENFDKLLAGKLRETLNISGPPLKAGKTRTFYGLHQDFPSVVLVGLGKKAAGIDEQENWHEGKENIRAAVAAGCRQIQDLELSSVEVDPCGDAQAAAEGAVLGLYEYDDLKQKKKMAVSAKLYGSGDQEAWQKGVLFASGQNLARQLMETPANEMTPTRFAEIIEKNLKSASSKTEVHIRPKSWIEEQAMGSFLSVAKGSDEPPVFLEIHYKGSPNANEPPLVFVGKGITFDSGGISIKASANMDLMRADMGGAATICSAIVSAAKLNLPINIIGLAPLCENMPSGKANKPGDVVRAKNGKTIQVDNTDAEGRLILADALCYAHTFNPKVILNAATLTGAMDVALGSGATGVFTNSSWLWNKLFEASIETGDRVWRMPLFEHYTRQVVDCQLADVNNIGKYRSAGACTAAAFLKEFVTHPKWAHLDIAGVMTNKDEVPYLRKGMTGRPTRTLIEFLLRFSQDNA
Aminopeptidase N (Homo sapiens, UniProt P15144), sequence (P15144 whole entry): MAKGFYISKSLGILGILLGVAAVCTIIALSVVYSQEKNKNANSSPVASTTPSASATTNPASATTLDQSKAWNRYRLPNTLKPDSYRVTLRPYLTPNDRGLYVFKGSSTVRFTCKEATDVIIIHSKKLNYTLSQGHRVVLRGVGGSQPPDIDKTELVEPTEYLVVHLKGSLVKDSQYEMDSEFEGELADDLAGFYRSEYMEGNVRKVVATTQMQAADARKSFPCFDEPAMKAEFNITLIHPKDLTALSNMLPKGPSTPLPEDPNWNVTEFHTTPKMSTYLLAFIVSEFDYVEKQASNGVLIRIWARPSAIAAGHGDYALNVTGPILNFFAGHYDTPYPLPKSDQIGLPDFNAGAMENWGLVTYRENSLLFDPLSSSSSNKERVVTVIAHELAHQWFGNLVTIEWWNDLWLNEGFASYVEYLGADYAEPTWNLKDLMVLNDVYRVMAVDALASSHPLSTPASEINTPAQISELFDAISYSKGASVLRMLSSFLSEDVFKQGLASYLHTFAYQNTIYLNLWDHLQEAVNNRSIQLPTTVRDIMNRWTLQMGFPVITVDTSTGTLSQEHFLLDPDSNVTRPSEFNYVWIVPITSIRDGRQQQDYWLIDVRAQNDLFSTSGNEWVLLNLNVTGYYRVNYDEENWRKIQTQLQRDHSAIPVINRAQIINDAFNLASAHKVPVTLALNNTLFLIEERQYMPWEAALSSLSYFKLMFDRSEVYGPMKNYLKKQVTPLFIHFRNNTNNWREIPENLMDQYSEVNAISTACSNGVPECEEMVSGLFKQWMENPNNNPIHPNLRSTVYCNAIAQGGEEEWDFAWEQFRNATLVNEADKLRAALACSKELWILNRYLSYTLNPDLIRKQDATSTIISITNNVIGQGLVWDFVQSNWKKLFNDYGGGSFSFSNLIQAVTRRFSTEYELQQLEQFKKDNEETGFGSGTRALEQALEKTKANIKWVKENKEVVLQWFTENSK

| SMILES | pIC50 (Aminopeptidase N [1]) | further results |
| --- | --- | --- |
| CCCC(N)P(=O)(O)O (stereo unspecified) | 4.82 |  |
| CCCCC(N)P(=O)(O)O (stereo unspecified) | 4.12 |  |
| COc1ccc(OP(=O)(O)C(N)CCc2ccccc2)cc1 (stereo unspecified) | 5.54 |  |
| CCCCC(N)P(=O)(O)Oc1ccccc1 (stereo unspecified) | 5.25 |  |
| NC(c1ccccc1)P(=O)(O)Oc1ccccc1 (stereo unspecified) | 4.68 |  |
| Cc1cc(C)c(C)c(OP(=O)(O)C(C)N)c1 (stereo unspecified) | 4.85 |  |
| CCC(N)P(=O)(O)Oc1cc(C)ccc1C (stereo unspecified) | 3.92 |  |
| NC(Cc1ccccc1)P(=O)(O)O (stereo unspecified) | 4.27 | pKi (Cytosol aminopeptidase): 6.38; pKi (Aminopeptidase N [2]): 4.56 |
| CC(C)C(N)P(=O)(O)Oc1ccccc1 (stereo unspecified) | 4.85 |  |
| CCCCC(N)P(=O)(O)Oc1ccc(OC)cc1 (stereo unspecified) | 3.68 |  |
| NC(CCc1ccccc1)P(=O)(O)Oc1ccc(C(=O)O)cc1 (stereo unspecified) | 4.66 |  |
| CC(C)(C)CC(C)(C)c1ccc(OP(=O)(O)C(N)CCc2ccccc2)cc1 (stereo unspecified) | 5.20 |  |
| NC(Cc1ccccc1)P(=O)(O)Oc1ccccc1 (stereo unspecified) | 5.09 | pKi (Cytosol aminopeptidase): 6.38; pKi (Aminopeptidase N [2]): 4.56 |
| NC(CCc1ccccc1)P(=O)(O)Oc1ccccc1 (stereo unspecified) | 5.21 |  |
| CCc1ccc(OP(=O)(O)C(C)N)cc1 (stereo unspecified) | 5.08 |  |
| CC(N)P(=O)(O)Oc1ccc(C(C)(C)C)cc1 (stereo unspecified) | 5.09 |  |
| CCC(N)P(=O)(O)Oc1ccc(C)cc1 (stereo unspecified) | 5.15 |  |
| CCC(N)P(=O)(O)Oc1ccc(C)c(C)c1 (stereo unspecified) | 5.52 |  |
| CCC(CC)C(N)P(=O)(O)Oc1ccccc1 (stereo unspecified) | < 4.00 |  |
| CC(C)CC(N)P(=O)(O)Oc1ccccc1 (stereo unspecified) | 5.03 | pKi (Cytosol aminopeptidase): 6.64; pKi (Aminopeptidase N [2]): 4.28 |

| SMILES | pIC50 (Aminopeptidase N [1]) | further results |
| --- | --- | --- |
| CCCCCC(N)P(=O)(O)Oc1ccccc1 (stereo unspecified) | 5.32 |  |
| CCCCC(N)P(=O)(O)Oc1ccc(C(=O)O)cc1 (stereo unspecified) | 4.26 |  |
| Cc1ccc(C)c(OP(=O)(O)C(N)CCc2ccccc2)c1 (stereo unspecified) | 4.82 |  |
| Cc1ccc(OP(=O)(O)C(N)CCc2ccccc2)cc1C (stereo unspecified) | 5.66 |  |
| Cc1cc(C)c(C)c(OP(=O)(O)C(N)CCc2ccccc2)c1 (stereo unspecified) | 5.30 |  |
| CCc1ccc(OP(=O)(O)C(N)CCc2ccccc2)cc1 (stereo unspecified) | 4.89 |  |
| CC(C)c1ccc(OP(=O)(O)C(N)CCc2ccccc2)cc1 (stereo unspecified) | 6.30 |  |
| CC(C)(C)c1ccc(OP(=O)(O)C(N)CCc2ccccc2)cc1 (stereo unspecified) | 5.72 |  |
| CCC(N)P(=O)(O)Oc1ccc(C(C)(C)C)cc1 (stereo unspecified) | 5.96 | Activity (HT-1080 [3]): 60%; Activity (PANC-1 [4]): 26%; Activity (HT-1080 [5]): 36% |
| CCC(N)P(=O)(O)Oc1ccc(C(=O)O)cc1 (stereo unspecified) | 3.70 |  |
| CCCCC(N)P(=O)(O)Oc1ccc(C)cc1 (stereo unspecified) | 6.00 |  |
| CCCCC(N)P(=O)(O)Oc1ccc(C)c(C)c1 (stereo unspecified) | 5.85 |  |
| CCCCC(N)P(=O)(O)Oc1cc(C)ccc1C (stereo unspecified) | 3.70 |  |
| CCC(N)P(=O)(O)O (stereo unspecified) | 4.30 |  |
| CC(N)P(=O)(O)O (stereo unspecified) | 4.38 |  |
| CCCCCC(N)P(=O)(O)O (stereo unspecified) | 5.08 |  |
| CC(C)C(N)P(=O)(O)O (stereo unspecified) | 3.98 |  |
| CC(C)CC(N)P(=O)(O)O (stereo unspecified) | 4.43 | pKi (Aminopeptidase N [2]): 4.28 |
| NC(c1ccccc1)P(=O)(O)O (stereo unspecified) [AMINO(PHENYL)METHYLPHOSPHONIC ACID] | 3.66 |  |
| CC(C)C[C@H](NC(=O)[C@@H](O)[C@H](N)Cc1ccccc1)C(=O)O [UBENIMEX] |  | Activity (HT-1080 [6]): < 10%; Activity (PANC-1 [7]): < 10% |
